These results are taken from paper PMC4792293 (RSC advances, 2015).

Test [1] deals with T1, α-Glucosidase (EC 3.2.1.20) from Saccharomyces cerevisiae (Saccharomyces cerevisiae, UniProt P53341). The test is described as follows: α-glucosidase inhibitory assay. The test is classed as biochemical.
Test [2] has as its target T2, α-glucosidase (Saccharomyces cerevisiae, UniProt P53341). The test is described as follows: Isothermal titration calorimetry. As to conditions: for binding constants (Ka) / ΔG / Ka / ΔH / ΔS / N [GCGs/α-glucosidase] (ligand:enzyme ratio): ITC; for ITC titration peaks: ligand concentrations 1 – 4 mM. The test is classed as binding. The gist of the method:
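Test compound (1–4 mM) was titrated into α-glucosidase (0.026–0.031 mM) in the cell, both in 100 mM phosphate, pH 7.0, and degassed 20 min under vacuum. Titration used 17 injections at 240 s intervals, 25 °C, with stirring at 310 rpm. Blanks were buffer into buffer and compound into buffer. Data were fit by nonlinear regression to a single-site binding model.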

The target of test [3] is T1, α-Glucosidase (EC 3.2.1.20) from Saccharomyces cerevisiae. The test is described as follows: Kinetics of α-glucosidase inhibition. The test is classed as biochemical. As to conditions: Lineweaver-Burk plots, ligand 2 – 250 μM. The gist of the method:
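Two inhibitor concentrations within 2–250 μM were tested against p-nitrophenyl-α-D-glucopyranoside at 1–1000 μM in 50 mM phosphate, pH 6.8. Enzyme and inhibitor were pre-incubated for 30 min, at room temperature per the methods but at 37 °C per the figure legend. Substrate was then added, reacted 60 s at room temperature and read at 405 nm. Inhibition type was assigned from double-reciprocal plots.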

Test [4] addresses T2, α-glucosidase. Briefly: Circular dichroism. Type of test: binding. The following applies: α-glucosidase 2 μM; for β-Turns %: control 14.3; for β-Fold %: control 21.9; for Unordered %: control 26.9; for α-Helix %: control 36.3. The gist of the method:
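Far-UV CD spectra (190–240 nm) at 25 °C. Yeast α-glucosidase at 2 μM was co-incubated with test compound at 0–80 μM for 20 min at 37 °C in 0.1 M sodium phosphate, pH 6.8, in a 1.0 mm path-length cell. Spectra were blank-subtracted against buffer, noise-reduced and smoothed. Secondary-structure fractions were estimated with the DichroWeb server.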

The test system of test [5] is α-glucosidase. The following applies: cited from earlier work.
The mark [6] stands for this setting: yeast α-glucosidase, pNPG, pH 6.9, 25 °C, mean ± S.D. from three independent experiments.

Read-outs that look alike come from different tables or passages of the source.

T1 sequence (P53341 whole entry): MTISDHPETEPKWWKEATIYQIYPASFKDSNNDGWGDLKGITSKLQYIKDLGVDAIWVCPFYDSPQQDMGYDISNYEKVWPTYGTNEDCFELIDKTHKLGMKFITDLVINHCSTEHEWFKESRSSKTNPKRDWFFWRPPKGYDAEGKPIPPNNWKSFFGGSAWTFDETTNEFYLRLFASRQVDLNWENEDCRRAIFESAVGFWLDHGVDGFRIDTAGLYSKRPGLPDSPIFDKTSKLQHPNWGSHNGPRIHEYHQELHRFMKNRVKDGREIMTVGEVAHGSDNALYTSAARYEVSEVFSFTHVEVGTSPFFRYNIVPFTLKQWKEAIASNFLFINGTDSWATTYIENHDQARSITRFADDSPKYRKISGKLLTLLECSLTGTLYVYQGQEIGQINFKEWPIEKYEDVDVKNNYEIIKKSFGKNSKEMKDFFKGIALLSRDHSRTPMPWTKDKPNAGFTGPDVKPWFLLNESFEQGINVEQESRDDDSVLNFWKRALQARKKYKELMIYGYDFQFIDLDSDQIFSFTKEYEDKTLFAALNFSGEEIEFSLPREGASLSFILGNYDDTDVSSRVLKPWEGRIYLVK
T2 sequence (P53341 whole entry): as above

`O=C(OC[C@H]1OC[C@H](OC(=O)c2cc(O)c(O)c(O)c2)[C@@H](OC(=O)c2cc(O)c(O)c(O)c2)[C@@H]1OC(=O)c1cc(O)c(O)c(O)c1)c1cc(O)c(O)c(O)c1` [maplexin J]: in test [1] (setting [6]), the half-maximal inhibitory concentration (IC50) is 4.27 ± 0.13 µM. Further, the “potency relative to maplexins E and F” value in test [1] (α-glucosidase inhibition) is “three times more potent than maplexins E and F”. At α-glucosidase [2], the “binding constants (Ka)” value came out at 42200 mol⁻¹ and the ΔG was -6.31 kcal/mol. Moreover, on α-glucosidase [2] (25 °C, phosphate buffer pH 7.0), the Ka is 4.22 10^4 mol^−1, the ΔG is -1.51 kcal/mol, the ΔH was -6.016 kcal/mol and the ΔS was found to be 63.31 J mol^−1 K^−1. In addition, at α-glucosidase [2] (25 °C, phosphate buffer pH 7.0, listed as MJ), the “N [GCGs/α-glucosidase] (ligand:enzyme ratio)” value is 1.01. Moreover, the Type of inhibition entry in test [3] is recorded as “noncompetitive”. At α-glucosidase [4] (ligand 20 μM), this molecule yielded a β-Turns % of 20.4%, a β-Fold % of 21.1%, an Unordered % of 26.4% and a α-Helix % of 31.8%. On α-glucosidase [4] (ligand 40 μM), this molecule yielded a β-Turns % of 19.1%, a β-Fold % of 24.4%, an Unordered % of 25.3% and a α-Helix % of 30.7%.
Consider `C[C@H]1O[C@H](O[C@H]2[C@H](O)[C@@H](O)[C@@H](O[C@H]3[C@H](O)[C@@H](O)C(O)O[C@@H]3CO)O[C@@H]2CO)[C@H](O)[C@@H](O)[C@@H]1N[C@H]1C=C(CO)[C@@H](O)[C@H](O)[C@H]1O` (stereo partly shown) [acarbose], for which, in the test with α-glucosidase [5] (positive control), the Type of inhibition entry is “competitive inhibitor”.
Regarding `O=C(OC[C@H]1OC[C@H](OC(=O)c2cc(O)c(O)c(O)c2)[C@@H](O)[C@@H]1O)c1cc(O)c(O)c(O)c1` [ginnalin A], in test [1], inhibition was half-maximal at 216 ± 3.19 µM (IC50). At α-glucosidase [2], the ITC titration peaks result was “too weak to yield thermodynamic parameters”. Also, in test [3], the Type of inhibition result is reported as “noncompetitive”. On α-glucosidase [4] (ligand 40 μM), this molecule displayed a β-Turns % of 11.5%, a β-Fold % of 22.7%, an Unordered % of 27.8% and a α-Helix % of 37.8%. On α-glucosidase [4] (ligand 80 μM), this molecule returned a β-Turns % of 15.8%, a β-Fold % of 22.5%, an Unordered % of 27.7% and a α-Helix % of 33.5%.
Take `O=C(OC[C@H]1O[C@@H](OC(=O)c2cc(O)c(O)c(O)c2)[C@H](OC(=O)c2cc(O)c(O)c(O)c2)[C@@H](OC(=O)c2cc(O)c(O)c(O)c2)[C@@H]1OC(=O)c1cc(O)c(O)c(O)c1)c1cc(O)c(O)c(O)c1` [PGG, pentagalloyl glucose]: the Type of inhibition result in the test on α-glucosidase [5] was “noncompetitive α-glucosidase inhibitor”.
Regarding `O=C(O[C@H]1CO[C@H](CO)[C@@H](O)[C@@H]1O)c1cc(O)c(O)c(O)c1` [ginnalin C], the half-maximal inhibitory concentration (IC50) in test [1] was greater than 1000 µM. For the same molecule, the ITC titration peaks entry on α-glucosidase [2] was “too weak to yield thermodynamic parameters”.
In the same order, the values of `O=C(OC[C@H]1OC[C@H](O)[C@@H](O)[C@@H]1O)c1cc(O)c(O)c(O)c1` [ginnalin B] are greater than 1000 µM and “too weak to yield thermodynamic parameters”.
maplexin F came in with a half-maximal inhibitory concentration (IC50) in test [1] (setting [6]) of 13.7 ± 0.87 µM. On α-glucosidase [2], the “binding constants (Ka)” value came to 28500 mol⁻¹ and the ΔG is -6.09 kcal/mol. Also, at α-glucosidase [2] (25 °C, phosphate buffer pH 7.0), the Ka is listed as 2.85 10^4 mol^−1, the ΔG was -1.46 kcal/mol, the ΔH is -2.452 kcal/mol and the ΔS turned out to be 14.06 J mol^−1 K^−1. The “N [GCGs/α-glucosidase] (ligand:enzyme ratio)” value at α-glucosidase [2] (25 °C, phosphate buffer pH 7.0, listed as MF) amounted to 1.01. Besides, in test [3], the Type of inhibition result was “noncompetitive”. On α-glucosidase [4] (ligand 20 μM), this molecule came in with a β-Turns % of 15.6%, a β-Fold % of 24.7%, an Unordered % of 28.4% and a α-Helix % of 30.7%. At α-glucosidase [4] (ligand 40 μM), this molecule yielded a β-Turns % of 16.6%, a β-Fold % of 22.7%, an Unordered % of 28.9% and a α-Helix % of 31.2%.
